Measured values gathered from unrelated publications.
Protocols differ between the studies behind these lines.
Target: Mitogen-activated protein kinase 15 (MAPK15, Homo sapiens, UniProt Q8TD08)
Sequence (Q8TD08 1-544, as in one of the studies): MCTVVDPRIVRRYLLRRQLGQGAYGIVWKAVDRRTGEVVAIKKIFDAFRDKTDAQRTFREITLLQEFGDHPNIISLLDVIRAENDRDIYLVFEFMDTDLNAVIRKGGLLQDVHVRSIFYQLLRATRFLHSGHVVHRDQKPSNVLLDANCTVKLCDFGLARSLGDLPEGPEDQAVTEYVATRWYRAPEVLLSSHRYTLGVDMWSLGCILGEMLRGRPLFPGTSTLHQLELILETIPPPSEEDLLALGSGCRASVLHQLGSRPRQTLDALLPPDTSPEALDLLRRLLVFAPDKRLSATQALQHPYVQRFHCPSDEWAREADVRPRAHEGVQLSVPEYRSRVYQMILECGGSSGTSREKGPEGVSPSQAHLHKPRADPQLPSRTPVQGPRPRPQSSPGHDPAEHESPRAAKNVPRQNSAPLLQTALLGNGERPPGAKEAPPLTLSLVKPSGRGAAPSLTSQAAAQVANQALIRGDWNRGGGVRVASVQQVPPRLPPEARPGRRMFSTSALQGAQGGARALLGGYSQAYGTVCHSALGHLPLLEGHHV

For Oc1cccc(-c2nc(N3CCOCC3)c3oc4ncccc4c3n2)c1, the remaining activity was 87% (enzyme activity, inhibitor; 10 µM).
Cn1cnc(Br)c1C1=CN(c2ncnc3[nH]cnc23)CCS1 has an inhibition of 80.2% (enzyme activity, inhibitor, radiometric; 2 µM).
With COc1cc(/C=C/C(=O)CC(=O)/C=C/c2ccc(O)c(OC)c2)ccc1O the activity vs control was 77% (enzyme activity, inhibitor; 1 µM).
The remaining activity of COc1cc(Nc2cnc(C#N)c(O[C@H](C)CN(C)C)n2)ncc1-c1cnn(C)c1 is reported as 101% (enzyme activity, inhibitor, radiometric; 1 µM).
N#CC1(c2ccccn2)CCN(Cc2cc(C(=O)N3CCCC3)c(=O)n3ccccc23)CC1 gave a remaining binding of 92% (cell-free assay, competition with immobilised ligand; 1 µM).
The remaining activity of Cc1sc(C(=O)NC2COC2)cc1-n1cc(NC(=O)Nc2c(F)cccc2Cl)cn1 is reported as 103% (enzyme activity, inhibitor; 10 µM).
For Cn1c(=O)n(-c2ccc(C(C)(C)C#N)cc2)c2c3cc(-c4cnc5ccccc5c4)ccc3ncc21, the remaining activity was 94% (enzyme activity, inhibitor; 10 µM).
The remaining binding of CS(=O)(=O)c1cc(C2(NC(=O)c3cncc4c3cnn4-c3ccc(F)cc3)CC2)ccn1 is reported as 100% (cell-free assay, competition with immobilised ligand; 1 µM).
Nc1nc(NC2CCCCC2)sc1C(=O)c1ccccc1 gave a remaining activity of 18% (enzyme activity, inhibitor; 10 µM).
CC(C)(C)c1nc(-c2cccc(NS(=O)(=O)c3c(F)cccc3F)c2F)c(-c2ccnc(N)n2)s1 gave a remaining activity of 80% (enzyme activity, inhibitor, radiometric; 1 µM).
Cc1nccc(COC(=O)N2C[C@@H]3[C@@H](CNC(=O)c4ccc5[nH]nnc5c4)[C@@H]3C2)n1 has a remaining binding of 100% (cell-free assay, competition with immobilised ligand; 1 µM).
O=C(Nc1cnn(-c2csc(C(=O)NC3COC3)c2)c1)Nc1c(F)cccc1Cl gave a remaining activity of 108% (enzyme activity, inhibitor; 5 µM).
CCC(=N\O)/C(C)=C/c1ccc(F)cc1 has a remaining binding of 95% (cell-free assay, competition with immobilised ligand; 1 µM).
The activity vs control of FC(F)(F)Oc1cccc(-c2cnc3ccc(-c4ccncc4)nn23)c1 is reported as 29% (enzyme activity, inhibitor, radiometric; 1 µM).
